The values below come from ChEMBL document CHEMBL4382225, “Dimeric cinnamoylamide analogues for regulation of tyrosinase activity in melanoma cells: A role of diamide-link chain length” (Bioorg Med Chem, 2018).

The structures appear in SMILES notation. pEC50, pIC50: −log10 of the molar value. Active and inactive are the calls of the source. No cut-off for these calls is given here.

Data set [1] has as its system B16-F1. Description: Antimelanogenic activity in mouse B16-F1 cells assessed as reduction in alpha-MSH-stimulated melanin production preincubated for 72 hrs followed by alpha-MSH-stimulation and measured after 2 hrs. Format: functional, cell-based. The method, boiled down: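 B16F1 cells seeded at 1 × 10⁵ cells/well, exposed to compound at indicated concentrations (up to 150 μM) together with 200 nM α-MSH for 72 h. Cells washed twice in PBS, dissolved in 1 N NaOH with 10% DMSO at 80 °C for 2 h, lysate absorbance read at 405 nm. IC₅₀ for melanin production; mean (SD) of three independent experiments.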

The nature of data set [2]: Metal chelating activity of the compound assessed as Cu2+-compound complex formation at 50 uM after 10 mins by UV-Vis spectrophotometric analysis. In short, it runs like this:
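Copper chelation by UV–vis spectra (220–400 nm). 50 μL of 50 μM compound in ethanol mixed with 0.95 mL aqueous 10 μM CuSO₄, or water as control, incubated at 25 °C for 10 min before spectra recorded.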

Data set [3] concerns the target T1, Tyrosinase (Mus musculus, UniProt P11344).
T1 sequence (P11344 whole entry): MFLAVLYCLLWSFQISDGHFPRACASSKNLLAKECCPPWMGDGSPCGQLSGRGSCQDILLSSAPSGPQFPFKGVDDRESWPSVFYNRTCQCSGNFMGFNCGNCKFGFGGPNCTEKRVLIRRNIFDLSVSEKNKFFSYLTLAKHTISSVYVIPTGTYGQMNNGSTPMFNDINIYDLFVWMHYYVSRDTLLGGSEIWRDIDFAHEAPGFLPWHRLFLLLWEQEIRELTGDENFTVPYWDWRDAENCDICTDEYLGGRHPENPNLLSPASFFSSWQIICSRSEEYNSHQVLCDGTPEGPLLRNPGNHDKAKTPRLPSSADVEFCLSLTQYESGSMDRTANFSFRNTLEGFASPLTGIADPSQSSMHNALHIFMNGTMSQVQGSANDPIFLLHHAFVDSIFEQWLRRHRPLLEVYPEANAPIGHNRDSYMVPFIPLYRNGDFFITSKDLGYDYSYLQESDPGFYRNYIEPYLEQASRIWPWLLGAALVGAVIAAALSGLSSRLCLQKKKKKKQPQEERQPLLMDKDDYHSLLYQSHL
As to the kind of experiment: Inhibition of tyrosinase in mouse B16-F1 cells. It counts as cell-based. In short, it runs like this:
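Lysate of B16F1 cells in RIPA buffer, spun 13,000 rpm for 30 min at 4 °C, supernatant protein quantified by BCA. IC₅₀; mean (SD) of three independent experiments.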

Data set [4] has as its target T2, Tyrosinase (Agaricus bisporus, UniProt O42713).
T2 sequence (O42713 whole entry): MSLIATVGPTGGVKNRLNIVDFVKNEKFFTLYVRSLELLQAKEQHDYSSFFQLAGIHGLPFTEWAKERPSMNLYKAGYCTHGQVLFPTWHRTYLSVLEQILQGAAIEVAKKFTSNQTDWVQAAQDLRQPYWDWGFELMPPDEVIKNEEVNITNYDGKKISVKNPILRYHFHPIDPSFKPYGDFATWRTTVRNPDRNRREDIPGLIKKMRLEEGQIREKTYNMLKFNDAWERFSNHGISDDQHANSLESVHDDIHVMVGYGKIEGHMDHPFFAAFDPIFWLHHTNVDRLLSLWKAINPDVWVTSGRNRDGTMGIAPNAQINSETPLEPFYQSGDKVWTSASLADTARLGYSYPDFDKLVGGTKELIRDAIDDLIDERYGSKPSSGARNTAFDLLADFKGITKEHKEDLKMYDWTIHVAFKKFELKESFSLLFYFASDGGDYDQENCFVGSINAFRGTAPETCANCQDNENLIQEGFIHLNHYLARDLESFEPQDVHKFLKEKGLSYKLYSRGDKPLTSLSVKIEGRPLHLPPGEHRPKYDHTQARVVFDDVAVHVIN
Description: Inhibition of mushroom tyrosinase.

Data set [5] in a line: Antioxidant activity assessed as DPPH free radical scavenging activity after 10 mins. Format: functional. (DPPH is a stable violet radical that fades when it is reduced.)
In data set [6] the test system is B16-F1. Description: Cytotoxicity against mouse B16-F1 cells at 100 to 200 uM after 72 hrs by MTT assay. It counts as cell-based. The settings on record: b16-f1, 72 h. The method, boiled down: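 B16F1 cells grown in DMEM with 10% FBS and 1% penicillin/streptomycin at 37 °C, 5% CO₂. Seeded 1 × 10⁴ cells/well, treated at 100, 150 and 200 μM for 72 h. Medium removed, MTT added for 1 h, formazan dissolved in DMSO, absorbance at 570 nm. Mean SD of three independent experiments vs untreated cells.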

Data set [7] is described as follows: Drug uptake in mouse B16-F1 cells. It counts as ADME, cell-based.

Usually pIC50 stands for the IC50 on a negative log10 scale, so that one unit is a factor of ten. One may read the pEC50 as the EC50 on a negative log10 scale, so that one unit is a factor of ten. With `COc1cc(/C=C/C(=O)NCCCCNC(=O)/C=C/c2ccc(O)c(OC)c2)ccc1O` [TERRESTRIBISAMIDE], the values for the negative logarithm of the IC50 (pIC50) with B16-F1 [1], against Tyrosinase [3] and against Tyrosinase [4] were less than 3.82, 4.05 and 3.96, respectively. Further, in data set [2], the result was Active. The pEC50 in data set [5] is 3.08. In addition, in the data set with B16-F1 [6], the Activity result is reported as “Non-Toxic”.

Take `COc1ccc(/C=C/C(=O)NCCCNC(=O)/C=C/c2ccc(OC)c(O)c2)cc1O`: the Drug uptake result in data set [7] is recorded as “Active”. The pIC50 with B16-F1 [1] was 3.95; at Tyrosinase [3], 4.33; against Tyrosinase [4], 4.26. Also, the result in data set [2] was Active. For the same compound, the pEC50 in data set [5] is 2.64. For the same compound, the Activity entry in the data set with B16-F1 [6] is reported as “Non-Toxic”.

Turning to `COc1cc(/C=C/C(=O)NCCNC(=O)/C=C/c2ccc(O)c(OC)c2)ccc1O`, the pIC50 with B16-F1 [1], at Tyrosinase [3] and on Tyrosinase [4] was less than 3.82 each time. Also, in data set [5], the pEC50 is 4.05. In addition, the Activity entry in the data set with B16-F1 [6] is listed as “Non-Toxic”.

As for `COc1ccc(/C=C/C(=O)NCCNC(=O)/C=C/c2ccc(OC)c(O)c2)cc1O`, the pIC50 with B16-F1 [1] was less than 3.82; at Tyrosinase [3], less than 3.82; at Tyrosinase [4] it was 4.07. In data set [5], the negative-log EC50 (pEC50) was 2.66. In the data set with B16-F1 [6], the Activity entry is reported as “Non-Toxic”.

With `O=C(/C=C/c1ccc(O)cc1)NCCCCNC(=O)/C=C/c1ccc(O)cc1`, the Drug uptake result in data set [7] was “Active”. Besides, the negative logarithm of the IC50 (pIC50) in the data set with B16-F1 [1] was less than 3.82; at Tyrosinase [3] it was less than 3.82; against Tyrosinase [4], 5.19. Further, the pEC50 in data set [5] is less than 2.30. Besides, in the data set on B16-F1 [6], the Activity result is given as “Non-Toxic”.

Consider `COc1ccc(/C=C/C(=O)NCCCCNC(=O)/C=C/c2ccc(OC)c(O)c2)cc1O`, for which the values for the pIC50 with B16-F1 [1], against Tyrosinase [3] and at Tyrosinase [4] were less than 3.82, less than 3.82 and 4.10, respectively. Also, the negative logarithm of the EC50 (pEC50) in data set [5] is 2.38. For the same compound, in the data set with B16-F1 [6], the Activity entry was “Non-Toxic”.

For `COc1cc(/C=C/C(=O)NCCCNC(=O)/C=C/c2ccc(O)c(OC)c2)ccc1O`, the Drug uptake entry in data set [7] was “Active”. Besides, the figures for the negative-log IC50 (pIC50) with B16-F1 [1], against Tyrosinase [3] and against Tyrosinase [4] were 3.91, 4.19 and 4.01, respectively. Besides, the outcome in data set [2] was Active. Moreover, the pEC50 in data set [5] is 3.82. Also, the Activity entry in the data set with B16-F1 [6] is on record as “Non-Toxic”.

Regarding `O=C(/C=C/c1ccc(O)cc1)NCCCNC(=O)/C=C/c1ccc(O)cc1`, the values for the pIC50 in the data set on B16-F1 [1], against Tyrosinase [3] and on Tyrosinase [4] were 4.34, 5.34 and 5.47, respectively. Moreover, the result in data set [2] was Active. Besides, the pEC50 in data set [5] was less than 2.30. In addition, in the data set on B16-F1 [6], the Activity result is reported as “Non-Toxic”.

As to `O=C(/C=C/c1ccc(O)cc1)NCCNC(=O)/C=C/c1ccc(O)cc1`, the pIC50 in the data set on B16-F1 [1] is less than 3.82; on Tyrosinase [3], less than 3.82; against Tyrosinase [4], 5.34. Further, the pEC50 in data set [5] is less than 2.30. For the same compound, the Activity entry in the data set on B16-F1 [6] is listed as “Non-Toxic”.

For the compound `O=C1O[C@H]([C@@H](O)CO)C(O)=C1O` [ASCORBIC ACID], the negative-log EC50 (pEC50) in data set [5] is 3.74.

Consider `OC[C@H]1O[C@@H](Oc2ccc(O)cc2)[C@H](O)[C@@H](O)[C@@H]1O` [ARBUTIN], for which the pIC50 in the data set with B16-F1 [1] was 3.83. The pEC50 in data set [5] is 2.77.

Turning to `O=C(/C=C/c1cccc(O)c1)NCCCCNC(=O)/C=C/c1cccc(O)c1`, the Drug uptake result in data set [7] was “Active”. The pIC50 in the data set with B16-F1 [1], against Tyrosinase [3] and on Tyrosinase [4] was less than 3.82 in each case. For the same compound, in data set [5], the pEC50 was less than 2.30. Moreover, the Activity entry in the data set on B16-F1 [6] is “Non-Toxic”.

As to `O=C(/C=C/c1cccc(O)c1)NCCNC(=O)/C=C/c1cccc(O)c1`, the pIC50 is less than 3.82 in the data set on B16-F1 [1], less than 3.82 at Tyrosinase [3] and 4.02 against Tyrosinase [4]. Also, the negative logarithm of the EC50 (pEC50) in data set [5] was less than 2.30. In the data set with B16-F1 [6], the Activity result is on record as “Non-Toxic”.

Turning to `O=C(/C=C/c1cccc(O)c1)NCCCNC(=O)/C=C/c1cccc(O)c1`, the negative logarithm of the IC50 (pIC50) was 4.02 in the data set with B16-F1 [1], 4.40 against Tyrosinase [3] and 4.26 against Tyrosinase [4]. The result in data set [2] was Active. Also, in data set [5], the pEC50 was less than 2.30. For the same compound, the Activity entry in the data set with B16-F1 [6] was “Non-Toxic”.
